Assay outcomes: PubChem BioAssay, several laboratories
LMPTP block: LMPTP phosphatase inhibitors, primary screen, biochemical, fluorescence intensity, uHTS | Low molecular weight phosphotyrosine protein phosphatase (Homo sapiens), P24666 | recombinant LMPTP-A, OMFP fluorogenic substrate | inhibition, % at 20 µM | 0.22% of 360,000 active | AID 651560, 2012;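 active = compounds that cut the enzyme signal by at least half of the control window in the single-dose screen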;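 also: plate controls were DMSO wells with enzyme plus substrate for no effect and substrate without enzyme for full effect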
Target sequence (P24666 whole entry, looked up): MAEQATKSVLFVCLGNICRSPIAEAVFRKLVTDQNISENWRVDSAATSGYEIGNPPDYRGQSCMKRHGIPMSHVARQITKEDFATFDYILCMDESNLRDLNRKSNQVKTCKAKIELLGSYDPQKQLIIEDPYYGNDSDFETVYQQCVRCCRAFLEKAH
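test system = LMPTP-A | amount = 0.625 nM LMPTP-A final | reagent = fluorogenic phosphatase substrate OMFP at 400 µM final | incubation = 50 min at room temperature | benchmarks = no-enzyme low control, uninhibited high control | medium = Bis-Tris pH 6.0, DTT, detergent | signal = fluorescence intensity of OMFP turnover product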
SUMO1 PPI mod: modulators of SUMO1 protein-protein interactions, primary screen, biochemical, uHTS; Small ubiquitin-related modifier 1 (Homo sapiens), P63165; SUMO1 binding to a labelled peptide, TR-FRET, 1 h; inhibition, % at 20 µM; 0.33% of 360,000 active; AID 602429, 2012; in the data active = inhibition above about 37%
Target sequence (P63165 whole entry, looked up): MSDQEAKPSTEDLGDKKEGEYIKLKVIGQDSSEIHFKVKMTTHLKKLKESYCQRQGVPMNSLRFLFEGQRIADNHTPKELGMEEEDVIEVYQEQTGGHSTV
Scp-1 inhibitor: Scp-1 phosphatase inhibitors, primary screen, biochemical, colorimetric, uHTS | 0.88% of 340,000 active | inhibition, % at 20 µM | Recombinant Scp1, phosphopeptide, malachite green phosphate absorbance | Carboxy-terminal domain RNA polymerase II polypeptide A small phosphatase 1 (Homo …;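 active = inhibition above about 50% at 20 µM, limit read from the data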;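 also: plate controls were DMSO wells with enzyme for no effect and wells lacking enzyme for full effect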
Target sequence (Q9GZU7 76-261 limits assumed): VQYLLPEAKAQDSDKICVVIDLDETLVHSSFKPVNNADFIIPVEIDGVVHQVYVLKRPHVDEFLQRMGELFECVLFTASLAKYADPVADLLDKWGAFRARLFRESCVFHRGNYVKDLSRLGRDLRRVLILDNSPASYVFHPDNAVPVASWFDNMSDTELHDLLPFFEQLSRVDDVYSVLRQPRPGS
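Assay system: SCP-1 catalytic fragment, aa 76-261 | Buffer or medium: Tris acetate buffer pH 5.5 with MgCl2 and Tween-20 | Compound: One concentration, 20 µM, with 1.0% DMSO | Also added: Phospho 17-mer peptide substrate | Signal: Absorbance at 630 nm | Incubation: 45 min enzyme reaction at room temperature | Measure: % inhibition of SCP-1 phosphate liberation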
Pemphigus Ab inh: inhibitors of pemphigus antibody binding to DSG3, primary screen, biochemical, bead-based, flow cytometry, scFv-GFP; Desmoglein-3 (Homo sapiens), P32926; 0.48% of 310,000 active; DSG3-coupled beads, scFv-anti-DSG3-GFP binding; stronger effect = lower value; binding (percent of control), % at 10 µM;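 active = binding more than 3 SD below its plate's average and above zero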;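 also: hits lower antibody fragment binding to DSG3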
STEP block: STEP phosphatase inhibitors, primary screen, biochemical, fluorescence intensity, uHTS. Tyrosine-protein phosphatase non-receptor type 5 (Homo sapiens), P54829. recombinant STEP, OMFP fluorogenic substrate. inhibition, % at 20 µM. 0.25% of 360,000 active. AID 588621, 2011;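 active = inhibition at 20 µM, scaled per plate between control wells, above about 37%, limit read from the data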;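 also: 0% = DMSO with enzyme and substrate and 100% = substrate only without enzyme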
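Test system: STEP tyrosine phosphatase / Reagent: OMFP at 25 µM / Doses: 20 µM, 1% DMSO / Read-out: percent inhibition scaled to no-enzyme and uninhibited-enzyme controls, plate-pattern corrected / Detection: FITC-channel fluorescence of OMFP product / Medium: Bis-Tris buffer pH 6.0, 2.5 mM DTT, 0.005% Tween 20 / Schedule: 20 min at room temperature, dark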
* marks the source's active call; other numbers are inactive results. Hits are enriched below; roughly 1.7% of the tested compounds scored in any of these assays.

For CCCc1cc(=O)oc2cc(OCC(=O)NCc3cccs3)ccc12 the results were LMPTP block 2, SUMO1 PPI mod -4, Scp-1 inhibitor -4, Pemphigus Ab inh 46* and STEP block -2.
`CC(N=Cc1c(O)c2ccccc2oc1=O)C(=O)O` (stereo not given) gave LMPTP block -1, SUMO1 PPI mod 3, Scp-1 inhibitor 2, Pemphigus Ab inh 51* and STEP block 2.
`Cc1cnc(C(=O)N2CCN(S(=O)(=O)c3cc(C(F)(F)F)cc(C(F)(F)F)c3)CC2)cn1` gave LMPTP block -4, SUMO1 PPI mod 7, Scp-1 inhibitor 11, Pemphigus Ab inh -17* and STEP block -2.
`O=C(O)CN1C(=O)/C(=C2\SC(=S)N(C(Cc3ccccc3)C(=O)O)C2=O)c2ccccc21` (stereo not given) gave LMPTP block 3, SUMO1 PPI mod 2, Scp-1 inhibitor 4, Pemphigus Ab inh 105 and STEP block 37.
For O=C1CSC(=S)N1/N=C/c1ccc(O)c(O)c1O the results were LMPTP block 65*, SUMO1 PPI mod 10, Scp-1 inhibitor 53*, Pemphigus Ab inh 83 and STEP block 15.
O=C(Cc1cccc2ccccc12)N/N=C/c1ccc(O)c([N+](=O)[O-])c1 was read as LMPTP block -2, SUMO1 PPI mod -12, Scp-1 inhibitor -7, Pemphigus Ab inh 103 and STEP block -1.
CSCCC(NS(=O)(=O)c1ccc(Cl)cc1)C(=O)OCc1c(Cl)cccc1Cl (stereo not given) was read as LMPTP block 1, SUMO1 PPI mod 0, Scp-1 inhibitor -6, Pemphigus Ab inh 97 and STEP block -5.
Screening CSCCC(NS(=O)(=O)c1ccc(Cl)cc1)C(=O)N1CCN(c2ccccc2)CC1 (stereo not given) returned LMPTP block 0, SUMO1 PPI mod 1, Scp-1 inhibitor -2, Pemphigus Ab inh -2.0* and STEP block 0.
Cc1ccc(C)c(N2CCN(C(=O)CCCn3c(=S)[nH]c4cc5c(cc4c3=O)OCO5)CC2)c1 was read as LMPTP block 2, SUMO1 PPI mod 5, Scp-1 inhibitor -2, Pemphigus Ab inh 78* and STEP block 4.
For COc1ccc(NS(=O)(=O)c2cc3c(cc2C)N(C(C)=O)CCO3)cc1OC the results were LMPTP block 0, SUMO1 PPI mod -2, Scp-1 inhibitor -1, Pemphigus Ab inh 100 and STEP block -2.
Screening CCOC(=O)[C@@H]1[C@H]2COc3ccccc3[C@@H]2N2C(=O)N(c3ccc(OC)cc3)C(=O)[C@@]12C returned LMPTP block -1, SUMO1 PPI mod -1, Scp-1 inhibitor -6, Pemphigus Ab inh 100 and STEP block -1.
For S=C(NCCCN1CCOCC1)NCCCN1CCOCC1 the results were LMPTP block -7, SUMO1 PPI mod -2, Scp-1 inhibitor -2, Pemphigus Ab inh 104 and STEP block 94*.
Screening COc1cc(N=c2ssnc2Cl)cc(OC)c1OC returned LMPTP block 57*, SUMO1 PPI mod -4, Scp-1 inhibitor -4 and STEP block 12.
For CC(C)c1ccc(NC(=O)CN2C(=O)COc3ccc(S(=O)(=O)N4CCOCC4)cc32)cc1 the results were LMPTP block 0, SUMO1 PPI mod -7, Scp-1 inhibitor -5, Pemphigus Ab inh 74* and STEP block 1.
For COc1ccc(CNC(=O)CNC(=O)c2ccc(C(C)(C)C)cc2)cc1OC the results were LMPTP block 0, SUMO1 PPI mod 3, Scp-1 inhibitor 5, Pemphigus Ab inh 105 and STEP block -6.
`COC(=O)CCC(=O)Nc1ccc(N=Nc2ccccc2)cc1` gave LMPTP block 1, SUMO1 PPI mod -25, Scp-1 inhibitor 0, Pemphigus Ab inh -11* and STEP block 0.
Cc1cc2cc(CNC(=O)NC3CCCCC3)ccc2[nH]1 was read as LMPTP block 7, SUMO1 PPI mod -14, Scp-1 inhibitor -2, Pemphigus Ab inh 74* and STEP block 1.
Screening CCC(CC)C(=O)Nc1nnc(S(=O)(=O)N2c3ccccc3CC2C)s1 (stereo not given) returned LMPTP block 0, SUMO1 PPI mod -2, Scp-1 inhibitor -6, Pemphigus Ab inh -14* and STEP block -2.
O=c1cc[nH]c2c(Cl)cccc12 was read as LMPTP block -1, SUMO1 PPI mod 3, Scp-1 inhibitor -1, Pemphigus Ab inh 95 and STEP block 0.
Screening O=C(N/N=C/c1ccc(F)cc1)c1cc(-c2ccco2)nc2ccccc12 returned LMPTP block 61*, SUMO1 PPI mod 12, Scp-1 inhibitor 81*, Pemphigus Ab inh 28* and STEP block 16.
Screening COc1ccc(C(C)=O)cc1COc1cc(C)c(Cl)c(C)c1 returned LMPTP block 1, SUMO1 PPI mod 2, Scp-1 inhibitor -11, Pemphigus Ab inh 94 and STEP block 1.
Cc1cc(C(=O)CSc2nncn2C)c(C)n1-c1ccccc1 was read as LMPTP block 0, SUMO1 PPI mod -1, Scp-1 inhibitor -10, Pemphigus Ab inh 100 and STEP block 2.
Cc1ccc(C2=C(O)C(=O)C(c3ccc(C)cc3)=C(O)C2=O)cc1 was read as LMPTP block 11, SUMO1 PPI mod 1, Scp-1 inhibitor -3, Pemphigus Ab inh 97 and STEP block 6.
Cn1c(=O)oc2cc(S(=O)(=O)NCCC(=O)NCCc3ccc(Cl)cc3)ccc21 was read as LMPTP block 0, SUMO1 PPI mod 3, Scp-1 inhibitor -1, Pemphigus Ab inh 101 and STEP block -2.
For O=C(Nc1ccccc1OC(F)F)C1CCCN1C(=O)c1cccs1 (stereo not given) the results were LMPTP block -3, SUMO1 PPI mod 2, Scp-1 inhibitor -8, Pemphigus Ab inh 100 and STEP block 0.
For c1coc(C2=Nc3cccc4cccc(c34)N2)c1 the results were LMPTP block 17, SUMO1 PPI mod 4, Scp-1 inhibitor 2, Pemphigus Ab inh 78* and STEP block 6.
`O=C(NNc1cc(N2CCCC2)nc(N2CCCC2)n1)c1ccc([N+](=O)[O-])cc1` gave LMPTP block 11, SUMO1 PPI mod 37*, Scp-1 inhibitor -6, Pemphigus Ab inh 99 and STEP block 0.
Screening Cn1c(SCC(=O)Nc2ccc3nc(SCC(=O)N4CCCC4)sc3c2)nnc1-c1ccccc1 returned Scp-1 inhibitor 102*.
